Drawing on ChEMBL document CHEMBL4251569, “Camptothecin-psammaplin A hybrids as topoisomerase I and HDAC dual-action inhibitors” (Eur J Med Chem, 2018), this text covers IC50, Activity and inhibition in vivo for three compounds.

Usually IC50 stands for the midpoint of a concentration-inhibition curve. The low end stands for higher potency, the high end for lower potency.

The test system of assay [1] is HT-29. Kind of assay: Antiproliferative activity against human HT-29 cells after 72 hrs by SRB assay. In kind it is functional, cell-based. To be noted: HT-29, 72 h. (The SRB assay estimates cell density from bound dye.)
The subject of assay [2] is HeLa. Description: cells. The class given is functional, cell-based. To be noted: Homo sapiens, 72 h.
Assay [3] relates to CAPAN-1. Description: cells. The class given is functional, cell-based. Particulars: Homo sapiens, CAPAN-1, 72 h; call rule not given here.
The nature of assay [4]: cells. The class given is functional, cell-based. Particulars: Homo sapiens, A2780/DX, 72 h.
For assay [5], the system named is DG-75. Kind of assay: cells. To be noted: Homo sapiens, DG-75, 72 h. The class given is functional, cell-based.
A short description of assay [6]: cells. Particulars: Homo sapiens, MINO, 72 h. The class given is functional, cell-based.
A short description of assay [7]: Antiproliferative activity against human Mino cells at 10 uM after 72 hrs by MTT assay relative to control. In kind it is functional.
In assay [8] the test system is KM-H2. Description: Antiproliferative activity against human KM-H2 cells at 10 uM after 72 hrs by MTT assay relative to control. The class given is functional.
The subject of assay [9] is L-428. Description: Antiproliferative activity against human L428 cells at 10 uM after 72 hrs by MTT assay relative to control. In kind it is functional. (Tetrazolium dyes change colour on reduction, which living cells bring about.)
The subject of assay [10] is NB-4. Description: cells. The class given is functional, cell-based. Particulars: Homo sapiens, NB-4, 72 h.
In assay [11] the test system is NCI-H460. Kind of assay: cells. In kind it is functional, cell-based. Particulars: Homo sapiens, NCI-H460, 72 h.
The subject of assay [12] is A-431. Description: cells. The class given is functional, cell-based. Particulars: Homo sapiens, A-431, 72 h.
The nature of assay [13]: cells. The class given is functional, cell-based. Particulars: Homo sapiens, MM487, 72 h.
Assay [14] has as its system A2780. Kind of assay: cells. The class given is functional, cell-based. Particulars: Homo sapiens, A2780, 72 h.
The test system of assay [15] is OCI-Ly3. Kind of assay: cells. To be noted: Homo sapiens, OCI-Ly3, 72 h.
The subject of assay [16] is DG-75. Description: Antiproliferative activity against human DG75 cells at 10 uM after 72 hrs by MTT assay relative to control. In kind it is functional.
In assay [17] the test system is JeKo-1. Kind of assay: cells. In kind it is functional, cell-based. Particulars: Homo sapiens, JeKo-1, 72 h.
For assay [18], the system named is JeKo-1. Kind of assay: Antiproliferative activity against human JeKo1 cells at 10 uM after 72 hrs by MTT assay relative to control. In kind it is functional.
Assay [19] has as its system KM-H2. Kind of assay: cells. Particulars: Homo sapiens, KM-H2, 72 h.
The subject of assay [20] is HepG2. Kind of assay: Antiproliferative activity against human HepG2 cells after 72 hrs by SRB assay. In kind it is functional, cell-based. To be noted: HepG2, 72 h.
Assay [21] relates to MM473. Description: animal or person. To be noted: Mus musculus, MM473, iv, read-out: INH.
For assay [22], the system named is U2932. Description: cells. In kind it is functional, cell-based. Particulars: Homo sapiens, U2932, 72 h.
Assay [23] concerns OCI-Ly3. Kind of assay: Antiproliferative activity against human OCI-LY3 cells at 10 uM after 72 hrs by MTT assay relative to control. In kind it is functional.
In assay [24] the test system is L-428. Description: cells. To be noted: Homo sapiens, L-428, 72 h. The class given is functional, cell-based.
For assay [25], the system named is DU-145. Description: cells. In kind it is functional, cell-based. To be noted: Homo sapiens, DU-145, 72 h.
Assay [26] can be described thus: cells. In kind it is functional, cell-based. To be noted: Homo sapiens, 72 h.
A short description of assay [27]: cells. In kind it is functional, cell-based. Particulars: Homo sapiens, 72 h. The source holds these as a separate data set.
For assay [28], the target named is Histone deacetylase 2 (Homo sapiens, UniProt Q92769). Kind of assay: Inhibition of HDAC2 (unknown origin) using RHKK(Ac)AMC as substrate after 1 to 2 hrs by fluorescence assay.
Assay [29] addresses Polyamine deacetylase HDAC10 (Homo sapiens, UniProt Q969S8). Kind of assay: Inhibition of HDAC10 (unknown origin) using RHKK(Ac)AMC as substrate after 1 to 2 hrs by fluorescence assay.
Assay [30] concerns the target Histone deacetylase 4 (Homo sapiens, UniProt P56524). Kind of assay: Inhibition of HDAC4 (unknown origin) using fluorogenic substrate after 1 to 2 hrs by fluorescence assay. The method, boiled down:
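Purified HDAC4 preincubated with compound (10 concentrations from 10 µM, triplicate, final 1% DMSO) in 50 mM Tris-HCl pH 8.0, 137 mM NaCl, 2.7 mM KCl, 1 mM MgCl2, 1 mg/ml BSA. Class 2a trifluoroacetyl-lysine fluorogenic substrate added and incubated 1–2 h at 30 °C. Developer with TMP269 stops the reaction; fluorescence read at ex 360/em 460 at plateau. Activity is relative to DMSO, and IC50 comes from a sigmoidal fit.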

The target of assay [31] is Histone deacetylase 1 (Homo sapiens, UniProt Q13547). Kind of assay: Inhibition of HDAC1 (unknown origin) using RHKK(Ac)AMC as substrate after 1 to 2 hrs by fluorescence assay.
Assay [32] deals with Protein deacetylase HDAC6 (Homo sapiens, UniProt Q9UBN7). Kind of assay: Inhibition of HDAC6 (unknown origin) using RHKK(Ac)AMC as substrate after 1 to 2 hrs by fluorescence assay.

Structures are written as SMILES.

Histone deacetylase 2, sequence (Q92769 whole entry): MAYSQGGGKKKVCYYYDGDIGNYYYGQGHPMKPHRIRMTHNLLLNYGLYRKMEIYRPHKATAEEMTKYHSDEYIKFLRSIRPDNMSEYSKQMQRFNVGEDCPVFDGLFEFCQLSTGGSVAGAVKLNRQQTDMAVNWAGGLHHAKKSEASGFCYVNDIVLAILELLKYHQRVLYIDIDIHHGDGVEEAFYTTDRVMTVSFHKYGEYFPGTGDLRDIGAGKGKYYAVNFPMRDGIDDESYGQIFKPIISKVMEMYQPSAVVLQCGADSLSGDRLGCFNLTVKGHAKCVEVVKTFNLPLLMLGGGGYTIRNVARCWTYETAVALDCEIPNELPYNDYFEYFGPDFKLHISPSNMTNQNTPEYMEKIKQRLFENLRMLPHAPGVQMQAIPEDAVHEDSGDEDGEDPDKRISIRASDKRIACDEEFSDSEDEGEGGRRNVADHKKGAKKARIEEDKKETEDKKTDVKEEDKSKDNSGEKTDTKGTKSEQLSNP
Histone deacetylase 4, sequence (P56524 whole entry): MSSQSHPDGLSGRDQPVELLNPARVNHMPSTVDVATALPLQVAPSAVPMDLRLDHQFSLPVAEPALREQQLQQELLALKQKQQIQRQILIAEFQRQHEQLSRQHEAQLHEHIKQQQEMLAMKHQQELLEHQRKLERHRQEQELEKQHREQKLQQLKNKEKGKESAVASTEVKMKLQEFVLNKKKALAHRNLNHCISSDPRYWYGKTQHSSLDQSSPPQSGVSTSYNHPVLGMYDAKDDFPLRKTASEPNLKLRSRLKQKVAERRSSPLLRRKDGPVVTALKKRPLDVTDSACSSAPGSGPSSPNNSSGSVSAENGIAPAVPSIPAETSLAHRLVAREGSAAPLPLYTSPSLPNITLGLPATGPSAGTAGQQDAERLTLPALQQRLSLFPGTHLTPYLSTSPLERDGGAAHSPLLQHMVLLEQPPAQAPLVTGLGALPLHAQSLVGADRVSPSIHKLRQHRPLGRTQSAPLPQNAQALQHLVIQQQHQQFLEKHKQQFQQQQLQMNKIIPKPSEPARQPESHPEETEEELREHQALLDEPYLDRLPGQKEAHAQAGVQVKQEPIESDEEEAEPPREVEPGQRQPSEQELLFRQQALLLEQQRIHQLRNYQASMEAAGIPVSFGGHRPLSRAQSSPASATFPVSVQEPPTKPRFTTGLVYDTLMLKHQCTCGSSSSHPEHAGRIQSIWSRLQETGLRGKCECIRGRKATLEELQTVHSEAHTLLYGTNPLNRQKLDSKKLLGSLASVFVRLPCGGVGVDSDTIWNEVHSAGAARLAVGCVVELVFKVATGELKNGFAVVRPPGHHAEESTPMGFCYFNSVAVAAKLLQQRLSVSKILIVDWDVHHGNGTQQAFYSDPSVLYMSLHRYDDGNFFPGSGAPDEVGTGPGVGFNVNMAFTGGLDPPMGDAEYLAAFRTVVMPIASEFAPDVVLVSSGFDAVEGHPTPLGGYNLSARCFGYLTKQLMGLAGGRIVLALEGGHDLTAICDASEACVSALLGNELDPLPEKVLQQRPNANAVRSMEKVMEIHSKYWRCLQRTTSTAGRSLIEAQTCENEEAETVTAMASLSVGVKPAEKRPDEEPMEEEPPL
Protein deacetylase HDAC6, sequence (Q9UBN7 whole entry): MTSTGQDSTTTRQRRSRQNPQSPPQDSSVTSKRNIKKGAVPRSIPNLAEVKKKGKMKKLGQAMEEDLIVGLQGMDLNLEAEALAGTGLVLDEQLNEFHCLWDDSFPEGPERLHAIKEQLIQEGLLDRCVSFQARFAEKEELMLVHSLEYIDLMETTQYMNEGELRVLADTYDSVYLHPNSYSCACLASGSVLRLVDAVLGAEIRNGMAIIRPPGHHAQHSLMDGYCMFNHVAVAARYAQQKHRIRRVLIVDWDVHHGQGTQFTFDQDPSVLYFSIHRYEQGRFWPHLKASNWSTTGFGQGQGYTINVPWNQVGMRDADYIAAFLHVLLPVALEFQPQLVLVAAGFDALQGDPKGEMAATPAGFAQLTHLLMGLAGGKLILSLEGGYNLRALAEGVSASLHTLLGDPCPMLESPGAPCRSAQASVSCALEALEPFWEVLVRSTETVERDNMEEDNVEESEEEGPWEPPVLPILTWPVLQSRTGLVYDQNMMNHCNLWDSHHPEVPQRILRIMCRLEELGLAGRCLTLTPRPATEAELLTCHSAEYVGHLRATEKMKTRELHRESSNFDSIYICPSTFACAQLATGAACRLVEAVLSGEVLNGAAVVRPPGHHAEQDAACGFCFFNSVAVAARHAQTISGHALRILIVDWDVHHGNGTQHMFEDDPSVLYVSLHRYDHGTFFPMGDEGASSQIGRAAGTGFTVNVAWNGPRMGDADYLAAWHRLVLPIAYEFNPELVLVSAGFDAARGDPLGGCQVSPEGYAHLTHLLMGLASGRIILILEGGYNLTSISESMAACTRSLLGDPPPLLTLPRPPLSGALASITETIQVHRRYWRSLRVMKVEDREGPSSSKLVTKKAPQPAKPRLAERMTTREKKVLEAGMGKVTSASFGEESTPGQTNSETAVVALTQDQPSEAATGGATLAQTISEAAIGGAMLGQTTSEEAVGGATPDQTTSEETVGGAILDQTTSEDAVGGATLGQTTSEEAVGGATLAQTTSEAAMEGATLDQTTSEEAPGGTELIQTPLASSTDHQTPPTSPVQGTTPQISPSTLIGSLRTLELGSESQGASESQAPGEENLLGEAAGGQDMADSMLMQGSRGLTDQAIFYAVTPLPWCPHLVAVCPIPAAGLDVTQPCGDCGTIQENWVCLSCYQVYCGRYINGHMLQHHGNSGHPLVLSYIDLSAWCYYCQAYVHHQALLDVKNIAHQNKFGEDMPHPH
Polyamine deacetylase HDAC10, sequence (Q969S8 whole entry): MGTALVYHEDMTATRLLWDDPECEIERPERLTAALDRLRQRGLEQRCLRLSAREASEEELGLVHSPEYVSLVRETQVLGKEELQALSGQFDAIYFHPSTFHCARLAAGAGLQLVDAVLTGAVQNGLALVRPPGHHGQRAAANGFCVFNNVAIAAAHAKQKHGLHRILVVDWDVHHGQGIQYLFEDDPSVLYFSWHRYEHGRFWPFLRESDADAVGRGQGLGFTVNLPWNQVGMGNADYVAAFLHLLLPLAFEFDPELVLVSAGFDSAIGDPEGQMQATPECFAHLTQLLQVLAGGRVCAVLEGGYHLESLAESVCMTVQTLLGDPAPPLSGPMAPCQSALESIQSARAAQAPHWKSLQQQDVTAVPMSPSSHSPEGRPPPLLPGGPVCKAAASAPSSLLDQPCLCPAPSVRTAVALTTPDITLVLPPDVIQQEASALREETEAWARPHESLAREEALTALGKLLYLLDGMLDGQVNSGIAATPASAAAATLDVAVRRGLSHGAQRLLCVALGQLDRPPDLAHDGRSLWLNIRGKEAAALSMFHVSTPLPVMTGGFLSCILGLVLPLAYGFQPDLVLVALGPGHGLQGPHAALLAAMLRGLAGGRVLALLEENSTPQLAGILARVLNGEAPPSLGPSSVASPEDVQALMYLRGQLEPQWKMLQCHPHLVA
Histone deacetylase 1, sequence (Q13547 whole entry): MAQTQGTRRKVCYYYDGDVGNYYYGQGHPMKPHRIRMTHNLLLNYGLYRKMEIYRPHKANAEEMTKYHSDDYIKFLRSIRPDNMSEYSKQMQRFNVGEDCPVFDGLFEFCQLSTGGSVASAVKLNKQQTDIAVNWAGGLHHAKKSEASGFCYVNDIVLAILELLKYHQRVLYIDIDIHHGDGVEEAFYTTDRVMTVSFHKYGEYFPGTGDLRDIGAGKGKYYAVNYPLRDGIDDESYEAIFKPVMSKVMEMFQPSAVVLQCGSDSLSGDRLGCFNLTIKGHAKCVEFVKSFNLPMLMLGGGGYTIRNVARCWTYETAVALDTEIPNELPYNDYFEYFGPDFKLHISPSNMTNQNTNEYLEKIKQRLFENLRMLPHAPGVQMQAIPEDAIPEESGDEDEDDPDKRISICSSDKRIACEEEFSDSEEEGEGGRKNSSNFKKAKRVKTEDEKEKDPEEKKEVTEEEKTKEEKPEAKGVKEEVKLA

In the case of `CCc1c2c(nc3ccc(OC(=O)N4CCC(N5CCCCC5)CC4)cc13)-c1cc3c(c(=O)n1C2)COC(=O)[C@]3(O)CC` [IRINOTECAN], the IC50 in [1] is 4.8 µM; in assay [2] it was 5.8 µM; in [3], 1.5 µM; in assay [4], 20.1 µM; in [5], above 10 µM; in assay [6] it was above 10 µM. In addition, the IC50 in assay [10] is 1 µM; in assay [11], 2.4 µM; in assay [12], 4.1 µM; in assay [13], 9.4 µM; in assay [14], 3.8 µM; in [15], above 10 µM. For the same compound, the half-inhibitory concentration (IC50) in assay [17] is above 10 µM; in [19], above 10 µM; in assay [20], 4 µM; in [22] it was 4.4 µM; in [24], above 10 µM; in assay [25], 2.8 µM. Moreover, the IC50 came out at 0.74 µM in assay [26] and 10 µM in [27]. The Activity stood at 36% in assay [7]; 12% in assay [8]; 0% in assay [9]; 0% in [16]; 48% in assay [18]; 0% in [23]. Also, in assay [21], the inhibition in vivo at 20 mg/kg was found to be 37%.

For the compound `CC[C@@]1(O)C(=O)OCc2c1cc1n(c2=O)Cc2c-1nc1ccccc1c2/C=N/OCCCCCC(=O)NCCSSCCNC(=O)/C(Cc1ccc(O)cc1)=N\O`, the IC50 worked out at 0.46 µM in [1]; 0.58 µM in assay [2]; 0.075 µM in assay [3]; 1.6 µM in [4]; 0.22 µM in assay [11]; 0.31 µM in assay [12]. The IC50 in [14] was determined as 0.29 µM; in assay [20], 0.61 µM; in [25], 0.19 µM.

In the case of `CC[C@@]1(O)C(=O)OCc2c1cc1n(c2=O)Cc2c-1nc1ccc(O)cc1c2/C=N/OCCCCCC(=O)NCCSSCCNC(=O)/C(Cc1ccc(O)c(Br)c1)=N\O`, the IC50 in assay [3] is 0.2 µM; in assay [28] it was 0.41 µM; in assay [11] it was 0.88 µM; in assay [29], 0.00912 µM; in assay [30], “Not Active”; in assay [31] it was 0.253 µM. Besides, the IC50 in assay [32] turned out to be 1.49 µM.
